Among the data in ChEMBL document CHEMBL1147365, “A screen for inhibitors of DNA recombination: identification of two new spirostanol glycosides from Chamaedorea linearis” (J Nat Prod, 1993) are Activity, IC12 and IC50 values, retold here.

Activity calls are given as the source filed them. The rule behind the calls is not given here.

For assay [1], the system named is Saccharomyces cerevisiae. The assay can be described thus: DNA damaging activity against […] assessed as drug concentration required to produce 12 mm zone of inhibition up to 800 ug/well by agar diffusion assay. It is filed as functional, organism-based. The settings on record: W303-1A.
Assay [2] deals with Saccharomyces cerevisiae. Nature of the assay: DNA damaging activity against […] assessed as drug concentration required to produce 12 mm zone of inhibition by agar diffusion assay. It is filed as functional, W303-1A. (In general: Agar diffusion results depend on both activity and mobility in agar.)
For assay [3], the system named is L1210. Nature of the assay: Antiproliferative activity against mouse L1210 cells up to 32 uM. It is filed as functional, cell-based. An outline of the steps:
(§1)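 Murine L1210 cells were grown in suspension culture and proliferation was measured.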

Assay [4] has as its system L1210. Nature of the assay: Antiproliferative activity against mouse L1210 cells. It is filed as functional, cell-based. An outline of the steps: as §1

Regarding `CO[C@H]1C[C@H](O[C@H]2CC[C@]3(C=O)[C@H]4CC[C@]5(C)[C@@H](C6=CC(=O)OC6)CC[C@]5(O)[C@@H]4CC[C@]3(O)C2)O[C@H](C)[C@H]1O[C@H]1O[C@@H](CO)[C@H](O[C@@H]2O[C@H](CO)[C@@H](O)[C@H](O)[C@H]2O)[C@@H](O)[C@@H]1O`, in the assay on Saccharomyces cerevisiae [1], the result was inactive. Regarding `C[C@@H]1O[C@@H](O[C@H]2C[C@@H](O)[C@]3(CO)[C@H]4[C@H](O)C[C@]5(C)[C@@H](C6=CC(=O)OC6)CC[C@]5(O)[C@@H]4CC[C@]3(O)C2)[C@H](O)[C@H](O)[C@H]1O`, in the assay with Saccharomyces cerevisiae [1], the outcome was inactive. On the same count and under the same terms, with `CO[C@H]1[C@H](O)[C@H](O[C@H]2CC[C@@]3(C)[C@H](CC[C@@H]4[C@@H]3CC[C@]3(C)[C@@H](C5=CC(=O)OC5)CC[C@]43O)C2)O[C@@H](C)[C@@H]1O` the entry was “inactive”. For `C[C@H]1O[C@@H](O[C@H]2[C@@H](O)C[C@H](O[C@H]3[C@@H](O)C[C@H](O[C@H]4CC[C@@]5(C)[C@H](CC[C@@H]6[C@@H]5CC[C@]5(C)[C@@H](C7=CC(=O)OC7)[C@@H](O)C[C@]65O)C4)O[C@@H]3C)O[C@@H]2C)C[C@H](O)[C@@H]1O`, the outcome in the assay with Saccharomyces cerevisiae [1] was inactive.

As a reminder, the IC50 is the point on the concentration scale where inhibition reaches its midpoint. Lower therefore signals greater potency. With `C[C@H]1CC[C@@]2(OC1)O[C@H]1C[C@H]3[C@@H]4CC[C@H]5C[C@@H](O)C[C@@H](O[C@H]6O[C@@H](C)[C@@H](O)[C@@H](O)[C@@H]6O)[C@]5(C)[C@H]4CC[C@]3(C)[C@H]1[C@@H]2C` [BRISBAGENIN FUCOSIDE], the IC12 in the assay on Saccharomyces cerevisiae [2] worked out at 2.6 µg. Further, in the assay on L1210 [3], the outcome was inactive. In the assay with L1210 [4], this molecule gave an IC50 of 5 µM.

`C[C@H]1CC[C@@]2(OC1)O[C@H]1C[C@H]3[C@@H]4CC[C@H]5C[C@@H](O)C[C@@H](O[C@H]6O[C@@H](C)[C@@H](OS(=O)(=O)O)[C@@H](O)[C@@H]6O)[C@]5(C)[C@H]4CC[C@]3(C)[C@H]1[C@@H]2C`: the IC12 with Saccharomyces cerevisiae [2] was found to be 3.5 µg. Moreover, in the assay on L1210 [3], the result was inactive. For `C[C@@H]1O[C@@H](O[C@H]2CC[C@]3(C=O)[C@H]4CC[C@]5(C)[C@@H](C6=CC(=O)OC6)CC[C@]5(O)[C@@H]4CC[C@]3(O)C2)[C@H](O)[C@H](O)[C@H]1O`, in the assay on Saccharomyces cerevisiae [1], the result was inactive. The same measure, in the same setting: for `C[C@H]1O[C@@H](O[C@H]2[C@@H](O)C[C@H](O[C@H]3[C@@H](O)C[C@H](O[C@H]4CC[C@@]5(C)[C@H](CC[C@@H]6[C@@H]5C[C@@H](O)[C@]5(C)[C@@H](C7=CC(=O)OC7)CC[C@]65O)C4)O[C@@H]3C)O[C@@H]2C)C[C@H](O)[C@@H]1O` the value was “inactive”.
